Reference: ChEMBL document CHEMBL1142492 (J Med Chem, 2008)

What was measured:
[1] = biological target: Phosphatidylinositol 4,5-bisphosphate 3-kinase catalytic subunit delta isoform (Homo sapiens) (UniProt O00329); test: Inhibition of PIK3CD at 3 uM
[2] = biological target: Serine/threonine-protein kinase 16 (Homo sapiens) (UniProt O75716); test: Inhibition of STK16 at 3 uM
[3] = biological target: Uncharacterized serine/threonine-protein kinase SBK3 (Homo sapiens) (UniProt P0C264); test: Inhibition of SgK110 at 3 uM
[4] = biological target: NT-3 growth factor receptor (Homo sapiens) (UniProt Q16288); test: Inhibition of TRKC at 3 uM
[5] = biological target: LIM domain kinase 2 (Homo sapiens) (UniProt P53671); test: Inhibition of LIMK2 at 3 uM
[6] = biological target: Insulin-like growth factor 1 receptor (Homo sapiens) (UniProt P08069); test: Inhibition of IGF1R at 3 uM
[7] = biological target: Mitogen-activated protein kinase kinase kinase kinase 5 (Homo sapiens) (UniProt Q9Y4K4); test: Inhibition of MAP4K5 at 3 uM
[8] = biological target: Tyrosine-protein kinase Mer (Homo sapiens) (UniProt Q12866); test: Inhibition of MERTK at 3 uM
[9] = biological target: Serine/threonine-protein kinase 4 (Homo sapiens) (UniProt Q13043); test: Inhibition of MST1 at 3 uM
[10] = biological target: Serine/threonine-protein kinase NLK (Homo sapiens) (UniProt Q9UBE8); test: Inhibition of NLK at 3 uM
[11] = biological target: Mitogen-activated protein kinase 11 (Homo sapiens) (UniProt Q15759); test: Inhibition of p38-beta at 3 uM
[12] = biological target: Mitogen-activated protein kinase 12 (Homo sapiens) (UniProt P53778); test: Inhibition of p38-gamma at 3 uM
[13] = biological target: Serine/threonine-protein kinase PAK 6 (Homo sapiens) (UniProt Q9NQU5); test: Inhibition of PAK6 at 3 uM
[14] = biological target: Cyclin-dependent kinase 16 (Homo sapiens) (UniProt Q00536); test: Inhibition of PCTK1 at 3 uM
[15] = biological target: Protein kinase C epsilon type (Homo sapiens) (UniProt Q02156); test: Inhibition of PRKCE at 3 uM
[16] = biological target: Protein kinase C eta type (Homo sapiens) (UniProt P24723); test: Inhibition of PRKCH at 3 uM
[17] = biological target: Protein kinase C theta type (Homo sapiens) (UniProt Q04759); test: Inhibition of PRKCQ at 3 uM
[18] = biological target: RAF proto-oncogene serine/threonine-protein kinase (Homo sapiens) (UniProt P04049); test: Inhibition of RAF1 at 3 uM
[19] = biological target: Serine/threonine-protein kinase RIO1 (Homo sapiens) (UniProt Q9BRS2); test: Inhibition of RIOK1 at 3 uM
[20] = biological target: Cyclin-dependent kinase 14 (Homo sapiens) (UniProt O94921); test: Inhibition of PFTK1 at 3 uM
[21] = biological target: Phosphatidylinositol 4,5-bisphosphate 3-kinase catalytic subunit alpha isoform (Homo sapiens) (UniProt P42336); test: Inhibition of PIK3CA at 3 uM
[22] = biological target: Phosphatidylinositol 4,5-bisphosphate 3-kinase catalytic subunit beta isoform (Homo sapiens) (UniProt P42338); test: Inhibition of PIK3CB at 3 uM
[23] = biological target: Histamine H3 receptor (Homo sapiens) (UniProt Q9Y5N1); test: Inhibition of human histamine H3 receptor at 3 uM
Summary of the method: (§1)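 Counter-screen binding/enzyme panel at single 3 μM, n=2; results as percent inhibition. Species per target as listed (rat NMDA, GABAA sites; human receptors, transporters; rabbit ACE).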

[24] = biological target: Muscarinic acetylcholine receptor M3 (Homo sapiens) (UniProt P20309); test: Inhibition of human muscarinic M3 receptor at 3 uM
[25] = biological target: Neuropeptide Y receptor type 2 (Homo sapiens) (UniProt P49146); test: Inhibition of human neuropeptide Y Y2 receptor at 3 uM
[26] = biological target: Mu-type opioid receptor (Homo sapiens) (UniProt P35372); test: Inhibition of human mu opioid receptor at 3 uM; summary of the method: as §1
[27] = biological target: Cyclin-dependent kinase 2 (Homo sapiens) (UniProt P24941); test: Inhibition of CDK2 at 3 uM
[28] = biological target: Cyclin-dependent kinase 5 (Homo sapiens) (UniProt Q00535); test: Inhibition of CDK5 at 3 uM
[29] = biological target: Activin receptor type-1 (Homo sapiens) (UniProt Q04771); test: Inhibition of ACVR1 at 3 uM
[30] = biological target: RAC-alpha serine/threonine-protein kinase (Homo sapiens, UniProt P31749); test: Inhibition of AKT1 at 3 uM
[31] = biological target: NUAK family SNF1-like kinase 1 (Homo sapiens) (UniProt O60285); test: Inhibition of ARK5 at 3 uM
[32] = biological target: Aurora kinase A (Homo sapiens) (UniProt O14965); test: Inhibition of AURKA at 3 uM
[33] = biological target: Tyrosine-protein kinase Blk (Homo sapiens) (UniProt P51451); test: Inhibition of BLK at 3 uM
[34] = biological target: Serine/threonine-protein kinase Chk1 (Homo sapiens) (UniProt O14757); test: Inhibition of CHEK1 at 3 uM
[35] = biological target: Citron Rho-interacting kinase (Homo sapiens) (UniProt O14578); test: Inhibition of CIT at 3 uM
[36] = biological target: 5-hydroxytryptamine receptor 1A (Homo sapiens) (UniProt P08908); test: Inhibition of human 5HT1A receptor at 3 uM; summary of the method: as §1
[37] = biological target: Casein kinase I isoform gamma-1 (Homo sapiens) (UniProt Q9HCP0); test: Inhibition of CSNK1G1 at 3 uM
[38] = biological target: Serine/threonine-protein kinase MRCK gamma (Homo sapiens) (UniProt Q6DT37); test: Inhibition of DMPK2 at 3 uM
[39] = biological target: Serine/threonine-protein kinase 17A (Homo sapiens) (UniProt Q9UEE5); test: Inhibition of DRAK1 at 3 uM
[40] = biological target: Dual specificity tyrosine-phosphorylation-regulated kinase 1B (Homo sapiens) (UniProt Q9Y463); test: Inhibition of DYRK1B at 3 uM
[41] = biological target: Calcium/calmodulin-dependent protein kinase type 1G (Homo sapiens) (UniProt Q96NX5); test: Inhibition of CAMK1G at 3 uM
[42] = biological target: Calcium/calmodulin-dependent protein kinase kinase 1 (Homo sapiens) (UniProt Q8N5S9); test: Inhibition of CAMKK1 at 3 uM
[43] = biological target: Mitogen-activated protein kinase 7 (Homo sapiens) (UniProt Q13164); test: Inhibition of ERK5 at 3 uM
Summary of the method: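 Single-concentration kinase panel scoring: each value is the percentage of enzyme activity remaining relative to a DMSO-only control. An activity statistically indistinct from DMSO control was scored "no hit".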

Homo sapiens = species: Homo sapiens; settings: 3 uM
Rattus norvegicus = species: Rattus norvegicus; settings: 3 uM
[44] = biological target: Kappa-type opioid receptor (Homo sapiens) (UniProt P41145); test: Inhibition of human kappa opioid receptor at 3 uM

Measured: inhibition

Chain of LIM domain kinase 2 (Homo sapiens) (P53671 whole entry, looked up, the tested form may be a part): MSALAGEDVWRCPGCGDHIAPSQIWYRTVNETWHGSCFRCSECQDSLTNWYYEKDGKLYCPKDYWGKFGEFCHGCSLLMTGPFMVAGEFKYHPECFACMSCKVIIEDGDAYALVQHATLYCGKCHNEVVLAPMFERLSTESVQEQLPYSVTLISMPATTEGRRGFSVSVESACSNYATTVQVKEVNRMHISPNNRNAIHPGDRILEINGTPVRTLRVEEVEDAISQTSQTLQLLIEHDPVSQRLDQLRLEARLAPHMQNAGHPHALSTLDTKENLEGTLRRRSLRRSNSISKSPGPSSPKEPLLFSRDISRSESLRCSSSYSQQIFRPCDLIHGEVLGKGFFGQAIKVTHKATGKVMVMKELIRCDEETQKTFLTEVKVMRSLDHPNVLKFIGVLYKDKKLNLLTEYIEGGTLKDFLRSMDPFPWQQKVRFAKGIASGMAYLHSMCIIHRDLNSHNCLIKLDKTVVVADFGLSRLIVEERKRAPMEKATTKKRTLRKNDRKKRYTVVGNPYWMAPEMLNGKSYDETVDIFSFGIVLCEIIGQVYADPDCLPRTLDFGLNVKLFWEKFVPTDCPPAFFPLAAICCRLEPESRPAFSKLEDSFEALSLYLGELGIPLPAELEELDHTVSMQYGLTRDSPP
Chain of RAF proto-oncogene serine/threonine-protein kinase (Homo sapiens) (P04049 whole entry): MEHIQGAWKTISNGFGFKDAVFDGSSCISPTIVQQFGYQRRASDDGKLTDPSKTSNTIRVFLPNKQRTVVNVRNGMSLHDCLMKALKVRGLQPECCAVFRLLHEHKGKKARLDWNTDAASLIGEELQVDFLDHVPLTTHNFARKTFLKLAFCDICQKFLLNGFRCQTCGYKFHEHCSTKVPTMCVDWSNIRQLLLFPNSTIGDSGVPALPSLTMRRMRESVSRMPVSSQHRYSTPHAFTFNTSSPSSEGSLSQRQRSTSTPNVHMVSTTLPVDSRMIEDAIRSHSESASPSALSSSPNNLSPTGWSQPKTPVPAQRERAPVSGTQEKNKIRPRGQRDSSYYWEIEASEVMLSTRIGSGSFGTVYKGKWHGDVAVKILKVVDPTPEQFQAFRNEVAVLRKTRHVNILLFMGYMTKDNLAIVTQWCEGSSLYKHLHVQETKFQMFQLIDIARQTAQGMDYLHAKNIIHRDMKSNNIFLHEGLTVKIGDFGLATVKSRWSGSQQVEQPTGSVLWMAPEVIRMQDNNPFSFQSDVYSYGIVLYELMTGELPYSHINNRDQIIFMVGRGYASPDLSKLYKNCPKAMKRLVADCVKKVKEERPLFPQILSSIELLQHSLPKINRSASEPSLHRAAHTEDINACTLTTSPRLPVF
Chain of Citron Rho-interacting kinase (Homo sapiens) (O14578 whole entry): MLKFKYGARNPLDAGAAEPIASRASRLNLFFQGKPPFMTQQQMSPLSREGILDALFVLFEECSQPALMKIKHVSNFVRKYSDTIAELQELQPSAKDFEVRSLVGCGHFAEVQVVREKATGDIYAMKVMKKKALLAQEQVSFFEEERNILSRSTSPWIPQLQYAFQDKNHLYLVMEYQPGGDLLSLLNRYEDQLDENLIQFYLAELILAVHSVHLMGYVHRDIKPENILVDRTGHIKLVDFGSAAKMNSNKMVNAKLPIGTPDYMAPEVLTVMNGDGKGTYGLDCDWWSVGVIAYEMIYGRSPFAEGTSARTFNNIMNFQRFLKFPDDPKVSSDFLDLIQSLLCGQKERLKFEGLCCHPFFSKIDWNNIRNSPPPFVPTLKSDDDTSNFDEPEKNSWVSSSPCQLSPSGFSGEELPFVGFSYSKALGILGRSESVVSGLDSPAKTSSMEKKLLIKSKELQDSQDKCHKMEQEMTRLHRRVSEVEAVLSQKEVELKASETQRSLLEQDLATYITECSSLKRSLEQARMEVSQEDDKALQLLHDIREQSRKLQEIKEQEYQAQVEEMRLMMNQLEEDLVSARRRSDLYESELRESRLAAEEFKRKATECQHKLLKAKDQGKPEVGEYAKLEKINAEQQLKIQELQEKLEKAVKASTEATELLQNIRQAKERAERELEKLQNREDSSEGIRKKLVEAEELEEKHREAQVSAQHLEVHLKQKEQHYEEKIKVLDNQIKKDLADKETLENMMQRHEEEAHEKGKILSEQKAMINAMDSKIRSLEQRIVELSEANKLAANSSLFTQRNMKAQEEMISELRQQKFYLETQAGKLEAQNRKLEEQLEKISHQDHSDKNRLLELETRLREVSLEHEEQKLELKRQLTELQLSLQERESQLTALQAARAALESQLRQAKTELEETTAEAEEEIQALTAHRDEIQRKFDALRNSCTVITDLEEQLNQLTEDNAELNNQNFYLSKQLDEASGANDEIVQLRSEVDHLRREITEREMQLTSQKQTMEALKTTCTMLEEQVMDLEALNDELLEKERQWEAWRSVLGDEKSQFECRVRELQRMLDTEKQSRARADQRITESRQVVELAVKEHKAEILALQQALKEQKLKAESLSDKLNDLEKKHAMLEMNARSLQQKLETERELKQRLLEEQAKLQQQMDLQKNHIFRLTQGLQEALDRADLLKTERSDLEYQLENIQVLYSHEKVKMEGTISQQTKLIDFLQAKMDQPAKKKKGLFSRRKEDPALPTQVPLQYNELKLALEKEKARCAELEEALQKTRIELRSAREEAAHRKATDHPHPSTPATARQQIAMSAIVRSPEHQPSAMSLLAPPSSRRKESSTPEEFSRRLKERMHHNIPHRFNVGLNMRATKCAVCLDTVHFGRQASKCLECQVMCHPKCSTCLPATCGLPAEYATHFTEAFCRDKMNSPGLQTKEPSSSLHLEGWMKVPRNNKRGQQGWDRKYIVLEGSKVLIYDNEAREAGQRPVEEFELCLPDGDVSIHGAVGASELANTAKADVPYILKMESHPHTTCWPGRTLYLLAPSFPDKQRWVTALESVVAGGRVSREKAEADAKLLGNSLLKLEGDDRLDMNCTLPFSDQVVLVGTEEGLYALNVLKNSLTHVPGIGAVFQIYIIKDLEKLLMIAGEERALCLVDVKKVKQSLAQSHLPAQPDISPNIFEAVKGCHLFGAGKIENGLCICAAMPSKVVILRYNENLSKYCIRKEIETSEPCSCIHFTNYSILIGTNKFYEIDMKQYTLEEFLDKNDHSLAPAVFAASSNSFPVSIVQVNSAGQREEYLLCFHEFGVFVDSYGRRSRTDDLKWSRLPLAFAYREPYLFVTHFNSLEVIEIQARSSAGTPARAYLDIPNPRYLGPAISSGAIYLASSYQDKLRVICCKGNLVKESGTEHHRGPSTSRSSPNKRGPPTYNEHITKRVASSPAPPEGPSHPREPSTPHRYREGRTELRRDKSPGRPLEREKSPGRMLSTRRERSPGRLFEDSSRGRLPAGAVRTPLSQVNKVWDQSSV
Chain of Calcium/calmodulin-dependent protein kinase type 1G (Homo sapiens) (Q96NX5 whole entry): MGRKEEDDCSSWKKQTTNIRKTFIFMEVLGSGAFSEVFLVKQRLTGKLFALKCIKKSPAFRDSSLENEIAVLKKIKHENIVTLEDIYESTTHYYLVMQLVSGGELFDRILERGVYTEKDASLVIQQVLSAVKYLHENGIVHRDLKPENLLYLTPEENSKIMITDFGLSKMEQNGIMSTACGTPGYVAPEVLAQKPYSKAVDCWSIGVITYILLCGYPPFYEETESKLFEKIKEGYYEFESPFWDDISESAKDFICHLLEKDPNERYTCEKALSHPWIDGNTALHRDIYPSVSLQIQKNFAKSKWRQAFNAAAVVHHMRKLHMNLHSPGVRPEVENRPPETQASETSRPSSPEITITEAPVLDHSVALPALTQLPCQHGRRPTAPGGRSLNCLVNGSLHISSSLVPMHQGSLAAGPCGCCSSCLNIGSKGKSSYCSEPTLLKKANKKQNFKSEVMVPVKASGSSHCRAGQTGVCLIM
Chain of Protein kinase C epsilon type (Homo sapiens) (Q02156 whole entry): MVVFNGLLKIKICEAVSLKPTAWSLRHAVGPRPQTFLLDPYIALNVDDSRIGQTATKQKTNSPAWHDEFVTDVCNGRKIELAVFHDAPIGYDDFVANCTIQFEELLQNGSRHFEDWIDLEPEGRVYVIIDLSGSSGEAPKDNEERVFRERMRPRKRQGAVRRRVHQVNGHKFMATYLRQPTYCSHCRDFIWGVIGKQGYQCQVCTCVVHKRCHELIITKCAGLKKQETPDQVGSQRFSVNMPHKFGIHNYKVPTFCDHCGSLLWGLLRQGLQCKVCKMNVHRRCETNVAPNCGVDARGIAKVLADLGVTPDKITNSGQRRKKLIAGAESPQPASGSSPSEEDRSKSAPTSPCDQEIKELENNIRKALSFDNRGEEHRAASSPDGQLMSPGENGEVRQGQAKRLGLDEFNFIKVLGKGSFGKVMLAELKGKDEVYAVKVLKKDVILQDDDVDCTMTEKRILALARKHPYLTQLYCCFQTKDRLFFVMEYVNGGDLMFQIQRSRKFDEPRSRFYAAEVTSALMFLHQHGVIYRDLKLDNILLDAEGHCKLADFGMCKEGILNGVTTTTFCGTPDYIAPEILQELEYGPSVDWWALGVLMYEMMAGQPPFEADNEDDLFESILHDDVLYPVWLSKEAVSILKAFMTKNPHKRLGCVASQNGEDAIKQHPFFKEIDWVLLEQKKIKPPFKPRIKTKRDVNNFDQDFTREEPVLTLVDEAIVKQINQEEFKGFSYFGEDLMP
Chain of Calcium/calmodulin-dependent protein kinase kinase 1 (Homo sapiens) (Q8N5S9 whole entry, looked up): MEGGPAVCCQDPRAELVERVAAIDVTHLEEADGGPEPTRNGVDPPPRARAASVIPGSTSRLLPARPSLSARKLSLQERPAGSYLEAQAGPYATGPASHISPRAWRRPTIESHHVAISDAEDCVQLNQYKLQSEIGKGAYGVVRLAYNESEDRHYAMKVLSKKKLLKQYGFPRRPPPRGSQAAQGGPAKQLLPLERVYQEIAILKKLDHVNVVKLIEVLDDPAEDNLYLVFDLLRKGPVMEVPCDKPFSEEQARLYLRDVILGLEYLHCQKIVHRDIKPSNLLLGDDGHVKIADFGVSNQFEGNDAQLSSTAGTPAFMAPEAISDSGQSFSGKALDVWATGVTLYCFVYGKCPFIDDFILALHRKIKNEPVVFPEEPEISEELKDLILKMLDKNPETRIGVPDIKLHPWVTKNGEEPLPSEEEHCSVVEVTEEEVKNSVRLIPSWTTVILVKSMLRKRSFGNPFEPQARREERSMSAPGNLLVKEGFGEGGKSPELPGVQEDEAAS

CN(C)CCOc1cc(-c2cn[nH]c2)ccc1NC(=O)C1COc2ccccc2O1 (stereo unspecified) [SR-3677]
4%: Homo sapiens
-2%: [23]
6%: [36]
-7%: [44]
3%: [24]
5%: [26]
0%: [25] | Rattus norvegicus
< 10%: all other assays above
